Measured values from ChEMBL document CHEMBL3232775, “Synthesis and evaluation of amide side-chain modified Agomelatine analogues as potential antidepressant-like agents” (Bioorg Med Chem Lett, 2014).
Calls of active or inactive are those of the source. The rule behind the calls is not given here.

Key:
[1] = Octanol-water partition coefficient, log P of the compound; format: physicochemical
[2] = Cytotoxicity against human HEK293 cells assessed as inhibitory rate at 80 uM after 24 hrs by MTT assay; format: cell-based; conditions: read-out: INH
How it was run: (§1)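 Human normal liver L02 cells and human embryonic kidney 293 cells treated with compound at 80 μM for 24 h. Viability of untreated cells taken as 100%; inhibitory rate reported as mean ± SD of three independent experiments.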

[3] = Cytotoxicity against human L02 cells assessed as inhibitory rate at 80 uM after 24 hrs by MTT assay; format: cell-based; conditions: read-out: INH; how it was run: as §1
PC-12 = assay: Inhibition of corticosterone-induced rat PC12 cells lesions assessed as protection rate at 1.25 uM after 24 hrs by MTT assay; format: functional; design: scale not given: the % may be the effect or the level left
How it was run: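 Rat PC12 cells injured with corticosterone and co-treated with compound at 1.25 μM, absorbance read 24 h after treatment. Protection rate = (A_d − A_c)/A_c × 100%, where A_c is the mean absorbance of corticosterone-only controls and A_d that of corticosterone plus compound. Six independent experiments, ± SD.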

Mus musculus = assay: Antidepressant activity in C57 mouse assessed as decrease in immobility time at 32 mg/kg, ip on days 2 to 15 by forced swimming test; format: functional, organism-based; design: dose 32 mg/kg

SMILES: COc1ccc2cccc(CCNC(=O)CC(C)(C)CC(=O)O)c2c1
- logP [1]: 1.75
- cytotoxicity at 24 h, 80 µM [2]: 34.1%
- cytotoxicity at 24 h, 80 µM [3]: 5.7%
- Activity (PC-12): 6.3%

SMILES: COc1ccc2cccc(CCNC(=O)N3CCN(C(=O)OC(C)(C)C)CC3)c2c1
- logP [1]: 1.06
- cytotoxicity at 24 h, 80 µM [2]: 13.3%
- cytotoxicity at 24 h, 80 µM [3]: 3%
- Activity (PC-12): 6.3%

SMILES: COc1ccc2cccc(CCNC(=O)N3CCC(c4ccccc4)CC3)c2c1
- logP [1]: 2.05
- cytotoxicity at 24 h, 80 µM [2]: 16.5%
- cytotoxicity at 24 h, 80 µM [3]: 8.6%
- Activity (PC-12): 2.5%

SMILES: COc1ccc2cccc(CCN3C(=O)CC(C)(C)CC3=O)c2c1
- logP [1]: 2.78
- cytotoxicity at 24 h, 80 µM [2]: 41.9%
- cytotoxicity at 24 h, 80 µM [3]: 10.4%
- Activity (PC-12): -50.3%

SMILES: COc1ccc2cccc(CCNC(=O)N3CCC3)c2c1
- logP [1]: 1.56
- cytotoxicity at 24 h, 80 µM [2]: 28.4%
- cytotoxicity at 24 h, 80 µM [3]: 18.4%
- Activity (PC-12): 15.7%

SMILES: COc1ccc2cccc(CCNC(=O)/C=C/C(=O)O)c2c1
- logP [1]: 1.54
- Activity (Mus musculus): inactive
- cytotoxicity at 24 h, 80 µM [2]: 33%
- cytotoxicity at 24 h, 80 µM [3]: 3.4%
- Activity (PC-12): 23.2%

SMILES: COc1ccc2cccc(CCNC(=O)N(C)CCO)c2c1
- logP [1]: 1.12
- cytotoxicity at 24 h, 80 µM [2]: 7.1%
- cytotoxicity at 24 h, 80 µM [3]: 5.5%
- Activity (PC-12): -19.5%

SMILES: COc1ccc2cccc(CCN3C(=O)c4ccc(Br)cc4C3=O)c2c1
- logP [1]: 2.57
- cytotoxicity at 24 h, 80 µM [2]: 11.5%
- cytotoxicity at 24 h, 80 µM [3]: 9.1%
- Activity (PC-12): -10.5%

SMILES: COc1ccc2cccc(CCN3C(=O)C(C)=C(C)C3=O)c2c1
- logP [1]: 1.53
- Activity (Mus musculus): Active
- cytotoxicity at 24 h, 80 µM [2]: 9.6%
- cytotoxicity at 24 h, 80 µM [3]: 13.8%
- Activity (PC-12): 34.2%

SMILES: COc1ccc2cccc(CCNC(=O)N3CCN(C)CC3)c2c1
- logP [1]: 1.88
- cytotoxicity at 24 h, 80 µM [2]: 46.6%
- cytotoxicity at 24 h, 80 µM [3]: 20.1%
- Activity (PC-12): 13.6%

SMILES: COc1ccc2cccc(CCNC(=O)/C(C)=C(\C)C(=O)O)c2c1
- logP [1]: 2.01
- cytotoxicity at 24 h, 80 µM [2]: 13.2%
- cytotoxicity at 24 h, 80 µM [3]: 5.8%
- Activity (PC-12): 2.8%

SMILES: COc1ccc2cccc(CCNC(=O)N3CCCC3)c2c1
- logP [1]: -0.52
- cytotoxicity at 24 h, 80 µM [2]: 28.4%
- cytotoxicity at 24 h, 80 µM [3]: 19.3%
- Activity (PC-12): 9.8%

SMILES: COc1ccc2cccc(CCNC(=O)N3CCCCC3)c2c1
- logP [1]: 2.81
- cytotoxicity at 24 h, 80 µM [2]: 16.6%
- cytotoxicity at 24 h, 80 µM [3]: 22.6%
- Activity (PC-12): -11.5%

SMILES: COc1ccc2cccc(CCN3C(=O)C(Cl)=C(Cl)C3=O)c2c1
- logP [1]: 1.99
- cytotoxicity at 24 h, 80 µM [2]: 17.2%
- cytotoxicity at 24 h, 80 µM [3]: 3.4%
- Activity (PC-12): -12.8%

SMILES: CNCCC(Oc1ccc(C(F)(F)F)cc1)c1ccccc1 (stereo not drawn) [FLUOXETINE]
- Activity (PC-12): 19.7%

SMILES: COc1ccc2cccc(CCNC(=O)CC3(CC(=O)O)CCCC3)c2c1
- logP [1]: -1.17
- cytotoxicity at 24 h, 80 µM [2]: 13.4%
- cytotoxicity at 24 h, 80 µM [3]: 4.1%
- Activity (PC-12): -17.5%

SMILES: COc1ccc2cccc(CCNC(C)=O)c2c1 [AGOMELATINE]
- logP [1]: 1.62
- cytotoxicity at 24 h, 80 µM [2]: 26.6%
- cytotoxicity at 24 h, 80 µM [3]: 20.2%
- Activity (PC-12): 26.2%

SMILES: COc1ccc2cccc(CCNC(=O)/C(Cl)=C(\Cl)C(=O)O)c2c1
- logP [1]: 1.18
- cytotoxicity at 24 h, 80 µM [2]: 18.6%
- cytotoxicity at 24 h, 80 µM [3]: 3.8%
- Activity (PC-12): -8.4%

SMILES: CCN1CCN(C(=O)NCCc2cccc3ccc(OC)cc23)CC1
- logP [1]: 1.35
- cytotoxicity at 24 h, 80 µM [2]: 3.9%
- cytotoxicity at 24 h, 80 µM [3]: 3.1%
- Activity (PC-12): -7.7%

SMILES: COc1ccc2cccc(CCN3C(=O)CCC3=O)c2c1
- logP [1]: 1.87
- cytotoxicity at 24 h, 80 µM [2]: 8.1%
- cytotoxicity at 24 h, 80 µM [3]: 8.5%
- Activity (PC-12): -16.8%

SMILES: COc1ccc2cccc(CCNC(=O)CCC(=O)O)c2c1
- logP [1]: 1.35
- cytotoxicity at 24 h, 80 µM [2]: 13.9%
- cytotoxicity at 24 h, 80 µM [3]: 3.1%
- Activity (PC-12): 11%
